According to ChEMBL document CHEMBL2401735, “Synthesis and cytotoxicity of novel (thiazol-2-yl)hydrazine derivatives as promising anti-Candida agents” (Eur J Med Chem, 2013):
In brackets after ≈: the same amount, converted by molar mass.

Key:
[Candida] sake = Anticandida activity against Candida sake clinical isolate assessed as growth inhibition after 24 hrs by broth microdilution method; format: functional; settings: Fermentozyma sake
Summary of the method: (§1)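 Clinical Candida isolates subcultured for purity and optimal growth before testing; compounds dissolved in DMSO. Broth microdilution per NCCLS in Sabouraud dextrose broth, serial dilutions, inoculum about 10³/mL, with growth control and medium-only control; 24 h incubation at 37 °C. MIC is the lowest concentration giving complete visible inhibition.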

Candida parapsilosis = assay: Anticandida activity against Candida parapsilosis clinical isolate assessed as growth inhibition after 24 hrs by broth microdilution method; format: functional; settings: Lodderomyces parapsilosis; summary of the method: as §1
Pichia kudriavzevii = assay: Anticandida activity against Candida krusei clinical isolate assessed as growth inhibition after 24 hrs by broth microdilution method; format: functional; summary of the method: as §1
Candida tropicalis = assay: Anticandida activity against Candida tropicalis clinical isolate assessed as growth inhibition after 24 hrs by broth microdilution method; format: functional; summary of the method: as §1
Nakaseomyces glabratus = assay: Anticandida activity against Candida glabrata clinical isolate assessed as growth inhibition after 24 hrs by broth microdilution method; format: functional; summary of the method: as §1
Candida albicans = assay: Anticandida activity against Candida albicans clinical isolate assessed as growth inhibition after 24 hrs by broth microdilution method; format: functional; summary of the method: as §1
Klebsiella oxytoca = assay: Antibacterial activity against Klebsiella oxytoca assessed as growth inhibition after 18 to 22 hrs by broth microdilution method; format: functional
Summary of the method: (§2)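 Bacterial isolates subcultured for purity, identified conventionally. Broth microdilution per NCCLS in Mueller-Hinton II broth; plates with growth control (no compound) and medium-only control, incubated 18-22 h at 35 °C. MIC taken as lowest concentration giving complete growth inhibition by unaided eye.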

Proteus mirabilis = assay: Antibacterial activity against Proteus mirabilis assessed as growth inhibition after 18 to 22 hrs by broth microdilution method; format: functional; summary of the method: as §2
Enterobacter sp. = assay: Antibacterial activity against Enterobacter spp. assessed as growth inhibition after 18 to 22 hrs by broth microdilution method; format: functional; summary of the method: as §2
Escherichia coli = assay: Antibacterial activity against Escherichia coli assessed as growth inhibition after 18 to 22 hrs by broth microdilution method; format: functional; summary of the method: as §2
Enterococcus faecalis = assay: Antibacterial activity against […] assessed as growth inhibition after 18 to 22 hrs by broth microdilution method; format: functional; summary of the method: as §2
Staphylococcus warneri = assay: Antibacterial activity against Staphylococcus warneri assessed as growth inhibition after 18 to 22 hrs by broth microdilution method; format: functional; summary of the method: as §2
Staphylococcus aureus = assay: Antibacterial activity against Staphylococcus aureus assessed as growth inhibition after 18 to 22 hrs by broth microdilution method; format: functional; summary of the method: as §2
[1] = test system: Streptococcus alpha-hemolyticus; assay: Antibacterial activity against Streptococcus alpha-hemolyticus assessed as growth inhibition after 18 to 22 hrs by broth microdilution method

MIC ([Candida] sake) [mg/L]	MIC (Candida parapsilosis) [mg/L]	MIC (Pichia kudriavzevii) [mg/L]	MIC (Candida tropicalis) [mg/L]	MIC (Nakaseomyces glabratus) [mg/L]	MIC (Candida albicans) [mg/L]	MIC (Klebsiella oxytoca) [mg/L]	MIC (Proteus mirabilis) [mg/L]	MIC (Enterobacter sp.) [mg/L]	MIC (Escherichia coli) [mg/L]	MIC (Enterococcus faecalis) [mg/L]	MIC (Staphylococcus warneri) [mg/L]	MIC (Staphylococcus aureus) [mg/L]	SMILES	MIC [1] [mg/L]
256 (≈ 885 µM)	256 (≈ 885 µM)	256 (≈ 885 µM)	64 (≈ 221 µM)	32 (≈ 111 µM)	16 (≈ 55.3 µM)	> 256	> 256	> 256	> 256	> 256	> 256	> 256	CCC(CC)=NNc1nc(-c2ccc(OC)cc2)cs1	> 256
16 (≈ 52.7 µM)	16 (≈ 52.7 µM)	16 (≈ 52.7 µM)	16 (≈ 52.7 µM)	8 (≈ 26.4 µM)	4 (≈ 13.2 µM)	> 256	> 256	> 256	> 256	> 256	> 256	> 256	COc1ccc(-c2csc(N/N=C(\C)CC(C)C)n2)cc1	> 256
16 (≈ 48.3 µM)	16 (≈ 48.3 µM)	16 (≈ 48.3 µM)	32 (≈ 96.5 µM)	8 (≈ 24.1 µM)	8 (≈ 24.1 µM)	> 256	> 256	> 256	> 256	> 256	> 256	> 256	CCCCCC/C(C)=N/Nc1nc(-c2ccc(OC)cc2)cs1	> 256
16 (≈ 48.6 µM)	16 (≈ 48.6 µM)	16 (≈ 48.6 µM)	16 (≈ 48.6 µM)	4 (≈ 12.1 µM)	2 (≈ 6.07 µM)	> 256	> 256	> 256	> 256	> 256	> 256	> 256	COc1ccc(-c2csc(N/N=C(\C)C3CCCCC3)n2)cc1	> 256
16 (≈ 48.6 µM)	16 (≈ 48.6 µM)	16 (≈ 48.6 µM)	16 (≈ 48.6 µM)	4 (≈ 12.1 µM)	2 (≈ 6.07 µM)	> 256	> 256	> 256	> 256	> 256	> 256	> 256	COc1ccc(-c2csc(NN=C3CCCCCCC3)n2)cc1	> 256
256 (≈ 782 µM)	64 (≈ 195 µM)	256 (≈ 782 µM)	256 (≈ 782 µM)	32 (≈ 97.7 µM)	8 (≈ 24.4 µM)	> 256	> 256	> 256	> 256	> 256	> 256	> 256	COc1ccc(-c2csc(N/N=C3/C=CC(C)(C)CC3)n2)cc1	> 256
8 (≈ 26.5 µM)	8 (≈ 26.5 µM)	8 (≈ 26.5 µM)	4 (≈ 13.3 µM)	2 (≈ 6.63 µM)	0.5 (≈ 1.66 µM)	> 256	> 256	> 256	> 256	> 256	> 256	> 256	CCCCC/C(C)=N/Nc1nc(-c2ccc(C)cc2)cs1	> 256
16 (≈ 61.2 µM)	16 (≈ 61.2 µM)	16 (≈ 61.2 µM)	2 (≈ 7.65 µM)	0.5 (≈ 1.91 µM)	0.25 (≈ 0.957 µM)	> 256	> 256	> 256	> 256	> 256	> 256	> 256	COc1ccc(-c2csc(NN=C(C)C)n2)cc1	> 256
